Experimental data from PMC11178347 (Proteoglycan research, 2023).
“Also recorded” adds a separate entry of the source. Ends that are not written are not given here.

Experiments:
[1] = Peptide association with chondroitin sulfate; assay type: physicochemical; conditions: for Decrease in peptides associated per disaccharide / Percent Decrease in total peptide associated/GAG: with CS, before vs after 1 M NaCl and 8 M urea wash
In short: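 Chondroitin sulfate (10 mg/mL) reacted overnight at pH 4.5 with peptide (theoretical 16% disaccharide substitution) in 0.1 M MES/8 M urea/0.2 wt% NaCl, with EDC 0.5:1 per disaccharide or without EDC. Stopped at pH 8.5, tangential-flow filtered (10 kDa). Agitated 30 min in 1 M NaCl/8 M urea, spin-filtered (10 kDa) and water-exchanged three times. Peptide measured by A280 against standard curves, before and after wash.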

[2] = Circular dichroism secondary structure of GQLY variants; assay type: physicochemical; conditions: 1 mg/mL, pH 8.5 sodium borate buffer; for Antiparallel / Helix / Others / Parallel / Turn: CD far-UV 190-250 nm, BESTSEL; for Structure difference between variants by CD: SRR-hyd vs GSG-hyd
In short: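 Peptides at 1 mg/mL in pH 8.5 sodium borate buffer, quartz cell. Far-UV spectra 190–250 nm, baseline-corrected. Secondary-structure fractions fitted by least squares at each wavelength point, separating antiparallel β-sheet by twist angle and regular from distorted α-helix.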

[3] = SRR-hyd conjugation to GAG backbones; assay type: physicochemical; conditions: following salt washing
In short: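 Heparin, hyaluronic acid, chondroitin sulfate or dermatan sulfate (10 mg/mL) coupled to peptide with EDC (0.5:1 per disaccharide) in 0.1 M MES/8 M urea/0.2 wt% NaCl, pH 4.5, overnight. Quenched at pH 8.5, purified by tangential flow over a 10 kDa membrane, lyophilised. Peptide content from 280 nm absorbance using peptide standard curves, expressed per disaccharide (GAG mass divided by disaccharide mass).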

platelet binding = conditions: ref Biran & Pond, 2017; Linhardt et al., 2008; cited from earlier work
[4] = system: platelet adhesion to immobilized fibrillar collagen; experiment: Inhibition of platelet adhesion to immobilized fibrillar collagen under flow; assay type: cell-based; conditions: even at high concentrations; human whole blood, 1000 s−1
In short: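 Flow channels coated with fibrillar type I collagen (100 μg/mL, 1 h, room temperature) and PBS-washed. Channels pre-incubated 1 h with test compound, or with its heparin or peptide component alone, at increasing concentrations, then flushed. Citrated human whole blood, pooled and used within 3 h, stained with Calcein-AM 30 min at 37 °C. Conjugate added to blood, perfused at 1000 s−1. Adherent platelets imaged by fluorescence and normalised to untreated control.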

collagen = conditions: ref unpublished studies; cited from earlier work

GQLYKSILYGSGSG-hydrazide
Decrease in peptides associated per disaccharide [1]: 1.1%
Percent Decrease in total peptide associated/GAG [1]: 15%
Antiparallel [2]: 25.6
Helix [2]: 6.2
Others [2]: 53.9
Parallel [2]: 0
Turn [2]: 14.3
Structure difference between variants by CD [2]: minimal difference in their structure

dermatan sulfate [DS]
GQLY (SRR-hyd) conjugation supported by the GAG backbone [3]: same intermediate level of GQLY conjugation

heparin
Platelet binding suppression (platelet binding): known to suppress platelet binding
Platelet inhibition, in words [4]: no significant platelet inhibition
GQLY (SRR-hyd) conjugation supported by the GAG backbone [3]: greatest GQLY conjugation

GQLYKSILYGSGSGSRR-NH2
Peptide association with CS, without EDC ([1]; absence of EDC, initial 10 kDa purification): equivalent
Decrease in peptides associated per disaccharide [1]: 5.7%

chondroitin sulfate [CS]
GQLY (SRR-hyd) conjugation supported by the GAG backbone [3]: same intermediate level of GQLY conjugation

GQLYKSILY
Collagen binding (collagen): also binding to collagen

hyaluronic acid [HA]
GQLY (SRR-hyd) conjugation supported by the GAG backbone [3]: least

GQLYKSILYGSGSGSRR-hydrazide
Peptide association with CS, with EDC ([1]; after EDC reaction, initial 10 kDa purification): significantly more peptide association when using the SRR-hyd variant compared to the GSG-hyd variant; also recorded: more SRR-hyd associated with CS compared to the SRR-amide variant
Decrease in peptides associated per disaccharide [1]: 5.2%
Percent Decrease in total peptide associated/GAG [1]: 32%
Antiparallel [2]: 21.8
Helix [2]: 5.5
Others [2]: 59.2
Parallel [2]: 0
Turn [2]: 13.5
Structure difference between variants by CD [2]: minimal difference in their structure
